# Screens from PubChem BioAssay.
# V-ATPase pHluor – alters yeast V-ATPase proton transport; AID 504577; response, % at 10 µM; S. cerevisiae, pHLuorin cytosolic pH fluorescence; actives 0.37% (n = 350,000); in the data active = response mostly above about 7.3%, no sharp cut-off; inactive = mostly below about 5.4%; also: actives read high
# UPR CHOP act – activators of apoptotic arm of unfolded protein response (CHOP); CHO-CHOP luciferase reporter, UPR activation, luminescence; percent of tunicamycin response over DMSO baseline; AID 449763; activation, % at 10 µM; actives 0.34% (n = 330,000);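 active = at 10 µM dose, activation of 40% or more, normalized to positive control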;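 also: 100% = tunicamycin at 10 µg/mL and 0% = DMSO alone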
#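 System: CHO-CHOP luciferase reporter cell line | Buffer or medium: F12 medium containing 10% fetal bovine serum | Doses: One dose, 10 µM in 0.5% DMSO | Times: 6 h compound exposure at 37 °C after overnight seeding | Signal: Luciferase luminescence | Read-out: % activation vs tunicamycin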
# Tb MetRS inh – Trypanosoma brucei MetRS inhibition; purified T. brucei MetRS, ATP depletion, Kinase-Glo luminescence; inhibition, % at 11.9 µM; actives 0.4% (n = 360,000); AID 624268;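 active = inhibition above a per-plate cutoff of the control wells' mean inhibition plus 3 SD, cut at about 5.5% in these data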;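 also: 0% = DMSO wells median and 100% = median of wells with control inhibitor compound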
#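 Material: T. brucei methionyl-tRNA synthetase, purified; reagent: substrates ATP, L-methionine and bulk Escherichia coli tRNA; dosing: 11.9 µM single point; timing: 15 min plus 2 h at 25 °C; detection: luminescence of leftover ATP; evaluation: % inhibition; control set: DMSO-only wells as low control; replicates: singlicate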
# UPR XBP1 act – activators of adaptive arm of unfolded protein response (XBP1); actives 0.33% (n = 330,000); CHO-XBP1 luciferase reporter, IRE1-XBP1 UPR activation, luminescence; percent of tunicamycin response, DMSO as zero; activation, % at 20 µM;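 active = versus positive control, 20 µM dose yields 30% or more activation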;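 also: 100% = tunicamycin at 10 µg/mL and 0% = DMSO only wells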
#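 Assay system: CHO-XBP1 luciferase reporter cells; Schedule: 6 h treatment, 37 °C; Detection: glow luminescence from Steady-Glo reagent; Benchmarks: high control tunicamycin 10 µg/mL final, low control DMSO vehicle only.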
# CHOP inhibitor – blocks CHOP induction under ER stress; inhibition, % at 10 µM; CHO-K1 CHOP-promoter luciferase, tunicamycin-induced, 15-18 h; actives 3.8% (n = 220,000);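 active = compounds that reduced the stress-induced luciferase reporter signal by more than about 70% of percent inhibition, limit read from the data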;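 also: 0% = tunicamycin plus vehicle and 100% = wells without tunicamycin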
# * hit, by the source's call; . = no result given. Shown is part of a subset that was picked to be rich in hits.
SMILES,V-ATPase pHluor,UPR CHOP act,Tb MetRS inh,UPR XBP1 act,CHOP inhibitor
CC(=O)c1nn(-c2cccc(Br)c2)cc1C(=O)c1ccc(Br)cc1,-6,2,0,4,78*
O=S(=O)(NCC(c1cccnc1)N1CCN(c2ccc(F)cc2)CC1)c1ccc(F)cc1 (stereo not drawn),-3,1,1,0,94*
O=C(CSc1nnc(SCc2ccccc2)s1)N/N=C/C=C\c1ccco1,-3,1,0,1,-3
Cc1noc(C)c1CSc1nc2sc3c(c2c(=O)n1C)CCCC3,1,2,0,1,76*
COC(=O)[C@]12CCCCC=C1N(CCC1=CCCCC1)C(=O)[C@H](CC(=O)NCC13CC4CC(CC(C4)C1)C3)C2,.,.,0,.,.
O=C(Nc1nccs1)c1cn(-c2ccccc2)nc1-c1ccccc1,-1,4,-1,-3,71*
Cc1ccc(C(C)C)c(OCC(=O)NN=C2CCCC2)c1,0,0,0,1,39
O=C1C=CC(=O)N1c1ccc2c(c1)Cc1cc(F)ccc1-2,17*,.,0,.,.
C=CC[C@@H]1C=C(C)C[C@H](C)C[C@H](OC)[C@H]2O[C@@](O)(C(=O)C(=O)N3CCCC[C@H]3C(=O)O[C@H](/C(C)=C/[C@@H]3CC[C@@H](O)[C@H](OC)C3)[C@H](C)[C@@H](O)CC1=O)[C@H](C)C[C@@H]2OC,.,1,.,-5,.
CC(C)NC(=S)N/N=C/c1cc(Br)ccc1O,-3,5,0,0,77*
Cc1cccc(N2CCN(C(=O)C34CC5CC(CC(C5)C3)C4)CC2)c1C,3,-1,1,-2,72*
Cc1ccc(S(=O)(=O)NCC(=O)OC(C)C(=O)NC(=O)NC2CCCCC2)cc1C (stereo not drawn),0,-1,-1,-2,.
CC1(c2ccccc2)CC(C)(C)N2C(=O)Cc3cccc1c32 (stereo not drawn),1,1,0,-1,72*
CCc1c(C(=O)Nc2ccc(OC)c(Cl)c2)[nH]c(C)c1C(C)=O,0,-1,1,0,86*
CCOC(=O)N1CC=C2C(C#N)=C(N)C(C#N)(C#N)[C@H](c3ccccc3OCC)[C@H]2C1,1,7,-1,0,74*
CCOC(=O)c1c(-c2ccccc2)csc1NC(=S)NC,1,-2,0,3,93*
CC(C)CCSc1nc2[nH]ncc2c(=O)[nH]1,48*,-2,0,-1,10
COc1ccc(-c2nc(-c3ccc(NC(=O)c4ccncc4)cc3)no2)cc1OC,4,1,0,-3,72*
Cc1nc(N2CCCCC2)c(C#N)c(C)c1[N+](=O)[O-],-2,0,-1,6,74*
O=C(CSc1ncnc2c1cnn2-c1ccc(F)cc1)NCc1ccc2c(c1)OCO2,-3,2,0,1,89*
C[C@H](CO)N1C[C@H](C)[C@@H](CN(C)C(=O)C2CCOCC2)Oc2ncc(Br)cc2C1=O,0,.,0,.,.
Cc1ccc(-c2noc(CCCC(=O)Nc3cccnc3)n2)cc1,3,-5,0,-1,78*
O=C(CNC(=O)c1ccc(Br)o1)OCC(=O)c1cccc([N+](=O)[O-])c1,1,-1,0,-2,2
COc1ccc(/C=C/C(=O)N(CC(C)C)CC(C)C)cc1Br,-1,-3,-1,-1,84*
Cc1sc2nc(SCC(=O)NCc3ccco3)n(CCc3ccccc3)c(=O)c2c1C,1,16,0,17,95*
SMILES,V-ATPase pHluor,UPR CHOP act,Tb MetRS inh,UPR XBP1 act,CHOP inhibitor
O=C(NC1CCCCCCC1)c1cc(COc2ccc3ncccc3c2)on1,2,.,-1,.,81*
O=C(COc1ccccc1)NNc1nc2c(F)cc(F)cc2s1,2,2,-1,-3,7
Cc1ccc(NC(=O)Nc2ccc3c(c2)N(C)C(=O)CS3)cc1C,-2,3,0,-2,73*
O=C(Cn1nnc(-c2ccccc2NC(=O)c2ccco2)n1)Nc1ccccc1,-1,1,-1,2,85*
CCN=c1scc(-c2ccco2)n1/N=C/c1ccc(OC)c(O)c1,-2,5,-1,5,23
CC1=C(c2ccccc2)[N+](=O)C2(CCCC2)N1[O-],0,2,0,-3,-16
CCCCN1C(=O)C(CC(=O)NCCCN(C)C)CC(C(=O)N(C(C)C)C(C)C)=C1C (stereo not drawn),.,.,0,.,.
OC[C@H]1O[C@@H](n2cnc3c(NC4CCCC4)ncnc32)C(O)[C@H]1O (stereo partly drawn),.,.,.,.,-21
Cc1nc2ccc([N+](=O)[O-])cc2nc1C,0,1,1,0,-4
CC(N)(Cc1ccc(O)c(O)c1)C(=O)O (stereo not drawn),.,.,.,.,-9
CC(C)N1C/C(=C/c2cccnc2)C(=O)/C(=C/c2cccnc2)C1,-1,.,0,.,100*
CCOC(=O)C1(Cc2ccccc2)CCN(Cc2ccc(C)s2)CC1,-3,1,-1,-3,90*
COc1cc(/C=C/C(=O)Nc2nnc(CC(C)(C)C)s2)cc(OC)c1OC,4,1,0,-1,90*
O=C1Nc2ccccc2C(=O)C1(Cl)Cc1ccccc1 (stereo not drawn),-3,3,1,-5,77*
COC(=O)CSc1nc2nc(C)cc(C)n2n1,0,0,0,2,-13
COc1ccc(S(=O)(=O)N2CCN(c3nn(C)c(=O)n(C)c3=O)CC2)cc1,-1,-2,0,0,.
O=C(/C=C/c1ccccc1)N/C(=C/c1ccccc1)C(=O)N1CCOCC1,5,3,-1,0,1
CC(C)NC(=O)C1(C)CSCC(=O)N1C1CC1 (stereo not drawn),.,.,0,.,.
COc1ccc(C(=O)OC2CCCCC2CN(C)C)cc1 (stereo not drawn),6,-1,0,7,.
O=S(=O)(c1ccccc1)n1ccc(-c2cnc(-c3ccccc3)s2)n1,0,3,1,3,20
N#CC1=C(N)OC2=C(CC/C2=C\c2ccc(F)cc2)C1c1ccc(F)cc1 (stereo not drawn),.,116*,.,6,79*
COc1cc(OC)cc(C(=O)NN(CCC#N)C2=NS(=O)(=O)c3ccccc32)c1,-1,-2,0,-3,.
CCCCNC(=O)C[C@@H]1C[C@@]2(C(=O)OCC)CCCC=C2N(Cc2ccc3c(c2)OCO3)C1=O,.,.,0,.,.
CC(C)(C#CCN1CCCCC1)OCCOC(c1ccccc1)c1ccccc1,-5,0,0,-3,77*
O=C(Cn1cnc2c(cnn2-c2ccc(Cl)cc2)c1=O)N1CCN(c2ccccc2)CC1,2,1,0,0,91*
CCOC(=O)C1(C)CCCCCN1C(=O)c1ccc(C(=O)OC)cc1 (stereo not drawn),.,.,0,.,.
